SIAE inh: blocks human sialic acid acetylesterase. Q9HAT2. SIAE FP-Rh probe binding, fluorescence polarization. inhibition, % at 9.66 µM. actives 0.69% (n = 370,000);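 active = inhibition above a cutoff: mean of compounds within the control limits plus 3 SD of those, cut at about 17% in these data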;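 also: 0% = plate median of compound wells and 100% = probe without SIAE protein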
DAGLB inhibitor: diacylglycerol lipase beta (human) inhibition; Q8NCG7; HEK293T DAGLB membrane lysate, EnzChek fluorogenic substrate; inhibition, % at 5.17 µM; actives 0.059% (n = 340,000); AID 504411; in the data active = inhibition above about 34%;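 also: 0% = enzyme with vehicle and 100% = wells lacking enzyme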
mABHD4 FP: inhibitors of mouse ABHD4; Q8VD66; purified mABHD4, FP-Rh probe fluorescence polarization; inhibition, % at 8.92 µM; actives 0.54% (n = 370,000); AID 720543;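 active = inhibition exceeding the mean over every tested compound plus 3 SD, cut at about 30% in these data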;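 also: 0% = plate median of compound wells and 100% = S159A mutant with DMSO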
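Test system: mABHD4 protein | Buffer or medium: HEPES pH 7.0 buffer, 150 mM NaCl, 0.01% Pluronic F-127 | Probe or stimulus: FP-Rh fluorescent activity-based probe, added after compound pre-incubation | Timing: Pre-incubation 45 min, probe exposure 60 min, at 25 °C | Technique: Fluorescence polarization, excitation 525 nm, emission 598 nm, BODIPY TMR filters | Repeats: Single well per compound (singlicate)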
TCR CD3 inh: inhibitors of human TCR-CD3 interaction; TAMRA-labeled TCR probe fluorescence, biochemical; inhibition, % at 9.4 µM; actives 0.37% (n = 360,000); AID 651800; in the data active = inhibition above about 19%;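 also: recombinant mutant TCR 2C K166C tagged with TAMRA read by polarization; 0% = receptor in buffer alone and 100% = receptor with positive control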
HTRA1 inh: blocks human HTRA1 serine peptidase. Q92743. AID 504803. inhibition, % at 5.96 µM. actives 0.5% (n = 340,000). recombinant HTRA1, FP-rhodamine activity-based probe, fluorescence polarization; in the data active = inhibition above about 36%;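 also: 0% = enzyme with DMSO and 100% = wells lacking enzyme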
Target sequence (Q92743 whole entry, looked up): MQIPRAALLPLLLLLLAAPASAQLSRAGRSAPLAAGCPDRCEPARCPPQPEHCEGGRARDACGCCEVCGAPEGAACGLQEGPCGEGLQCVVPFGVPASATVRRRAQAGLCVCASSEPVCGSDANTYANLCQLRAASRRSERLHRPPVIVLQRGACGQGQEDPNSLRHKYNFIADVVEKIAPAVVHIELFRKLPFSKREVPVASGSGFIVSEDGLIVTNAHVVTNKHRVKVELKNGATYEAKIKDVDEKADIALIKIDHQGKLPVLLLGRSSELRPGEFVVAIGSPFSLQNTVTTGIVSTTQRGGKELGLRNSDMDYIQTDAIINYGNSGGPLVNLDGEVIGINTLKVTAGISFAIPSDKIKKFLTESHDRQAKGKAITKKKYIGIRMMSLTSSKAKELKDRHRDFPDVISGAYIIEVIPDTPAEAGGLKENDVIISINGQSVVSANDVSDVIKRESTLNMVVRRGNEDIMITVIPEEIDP
HTRA1 inh conf: HTRA1 (human) inhibition, confirmation; actives 66% (n = 1,600); recombinant HTRA1, FP-rhodamine activity-based probe, fluorescence polarization; inhibition, % at 5.96 µM; shares compounds with HTRA1 inh; AID 540248;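 active = mean inhibition over three repeats above a set limit taken from the earlier primary screen, cut at about 37% in these data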;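 also: 0% = HTRA1 with DMSO and 100% = wells lacking HTRA1; inhibitors block probe binding so polarization drops and inhibition rises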
The depositor's hits bear a star; · = no result given. A selection: hits, their analogues and other compounds. The true share with any hit is near 1.5%.

SMILES	SIAE inh	DAGLB inhibitor	mABHD4 FP	TCR CD3 inh	HTRA1 inh	HTRA1 inh conf
[O-][n+]1cccc2c(Br)cc(Br)c(O)c21	0.0	4.5	16.9	4.9	71.5*	40.6*
CC(C)C(=O)NC(c1ccccc1)c1cc([N+](=O)[O-])c2cccnc2c1O (configuration not stated)	5.0	24.8	15.2	-4.6	39.1*	46.2*
CCCCN1CCS(=O)(=O)N(Cc2ccc(Cl)cc2)C(C(=O)OC)C1 (configuration not stated)	-2.2	·	3.2	·	·	·
Oc1ccc(C[C@H]2CN([C@@H](Cc3cccc(O)c3)CN3CCC[C@@H]3CN3C(=S)NC[C@@H]3Cc3ccccc3)C(=S)N2CC2CCCCC2)cc1	-34.9	·	-42.9	1.7	·	·
CCc1ccc(CNc2ccc(N3CCN(C(C)=O)CC3)cc2)cc1	8.1	5.4	27.3	-1.6	42.5*	4.2
CC(C)C[C@@H]1NC(=O)[C@H]2C[C@]3(c4ccccc4)c4ccccc4N[C@H]3N2C1=O	3.2	·	-4.5	·	·	·
COC(=O)[C@]12C[C@H](CC(=O)N3CCC(c4ccccc4)CC3)C(=O)N(CCc3ccc(OC)c(OC)c3)C1=C[C@H](C(C)(C)C)O[C@@H]2C	8.7	·	-5.2	3.2	·	·
C=CCc1cccc2cc(C(=O)NCCOC)c(=O)oc12	-6.3	-1.8	9.3	-8.6	-2.3	·
O=C(O)c1ccc(NC(=O)c2ccc3c(c2)C(=O)N(c2ccccc2)C3=O)cc1	-16.2	0.8	6.3	0.9	4.1	·
CCCCS(=O)(=O)N1CCN(C(=O)C(=O)c2cccc(C(F)(F)F)c2)CC1	-0.7	·	-1.9	0.4	·	·
COCC(=O)Nc1ccc(Nc2ccccc2)cc1	7.5	4.4	0.2	0.9	46.8*	40.3*
Nc1nnc(CC(=O)N/N=C/c2cccc([N+](=O)[O-])c2)s1	-1.9	4.5	5.6	11.8	0.9	·
COc1ccccc1CN1Cc2ccccc2Oc2ccccc2S1(=O)=O	-8.7	·	-17.2	-0.1	·	·
CC1CCCCC1NC(=O)COC(=O)c1c2c(nc3ccccc13)/C(=C\c1ccco1)CC2 (configuration not stated)	11.6	15.8	33.1*	6.1	56.9*	4.3
CC(C)=CCCC1(C)C=Cc2c(c(C)cc3c2[nH]c2cc(O)ccc23)O1 (configuration not stated)	14.5	0.3	2.0	12.1	45.7*	31.5
O=C(NNS(=O)(=O)c1ccccc1)C1CCN(S(=O)(=O)c2ccccc2)CC1	-1.1	-1.0	3.2	-3.4	2.3	·
COc1ccc(OC)c(NC(=O)CSc2nc3[nH]c(=O)[nH]c(=O)c3s2)c1	-31.3	1.5	9.9	5.0	-1.1	·
CCOC(=O)C1=C(CS(=O)(=O)c2ccc(F)cc2)NC(=O)NC1c1ccc(O)c(O)c1 (configuration not stated)	5.4	7.9	9.9	10.7	47.8*	51.6*
COCC(=O)N1C[C@H]2CON(C)[C@H]2C[C@H]1c1cccc(-c2cc(Cl)cc(Cl)c2)c1	-1.5	·	3.9	-8.3	·	·
CC(C)C[C@H]1COc2cc(Br)ccc2S(=O)(=O)N1Cc1cn(Cc2ccc(Cl)cc2)nn1	-5.7	·	0.9	·	·	·
CCN(CC)c1ccc(C=Nc2ccc(N(C)C)cc2)c(O)c1	2.9	8.0	25.9	1.8	38.2*	-15.3
CC(=O)C(C(C)=O)c1c(Cl)c(O)c(O)c2c(C(=O)c3ccccc3)coc12	-1.3	16.1	42.7*	-1.9	65.5*	82.2*
CCCCCCC(=O)NC1CCCCN(Cc2ccccc2C)C1=O (configuration not stated)	8.5	·	-0.1	·	·	·
CC(C(=O)N1CCCCCC1)N(c1ccc(Cl)cc1)S(C)(=O)=O (configuration not stated)	-1.2	-1.6	-2.8	-2.2	-2.4	·
C/C(=N\NC(=O)c1ccccc1[N+](=O)[O-])c1ccc(Br)s1	-1.4	3.8	-0.9	-2.8	1.6	·
SMILES	SIAE inh	DAGLB inhibitor	mABHD4 FP	TCR CD3 inh	HTRA1 inh	HTRA1 inh conf
CC(C)C[C@H]1C(=O)N2CCC[C@H]2[C@]2(O)O[C@](NC(=O)C3C=C4c5cccc6[nH]c(Br)c(c56)C[C@H]4N(C)C3)(C(C)C)C(=O)N12 (some centres not stated)	11.6	0.1	25.1	2.9	-8.4	·
Cc1cccc(C(=O)OCC(=O)NC(C)CCc2ccccc2)c1 (configuration not stated)	-4.8	-1.4	9.3	-4.8	-13.6	·
CCCCC(=O)NC(c1ccc(C(C)C)cc1)c1ccc2cccnc2c1O (configuration not stated)	8.7	3.9	13.3	-1.8	55.6*	53.3*
Cc1cc2nc3c(=O)n(C4CCCCC4)c(=O)[nH]c3nc2cc1N	12.1	-76.7	25.1	-2.9	58.0*	27.6
Oc1ccc(Br)cc1CNc1cccc2cccnc12	12.8	1.1	20.9	-4.7	45.0*	7.7
Oc1cccc2ccc(/C=C/c3ccccc3Cl)nc12	-1.4	-13.2	1.4	-0.5	46.2*	57.3*
CCN(CC)S(=O)(=O)c1cc(OC)ccc1N=Nc1ccc(O)c2ncccc12	15.2	19.7	21.8	-6.1	62.6*	68.7*
Cc1cccc(C)c1NC(=S)NCCc1ccc(O)c(O)c1	9.2	1.9	14.9	2.5	47.6*	108.5*
CCCC[C@@H]1CNC(=O)C(=O)N1CCCC	-0.2	·	0.3	-4.2	·	·
COC(=O)[C@]12C[C@H](CC(=O)NCc3cccs3)C(=O)N(Cc3ccccc3)C1=C[C@H](COCc1ccccc1)O[C@@H]2C	-4.7	·	1.8	·	·	·
Cc1cccc2sc(NNC(=O)c3ccc(S(=O)(=O)N4CCCC(C)C4)cc3)nc12 (configuration not stated)	15.6	0.2	20.7	-2.9	45.1*	41.4*
C[C@@H]1CN([C@@H](C)CO)C(=O)CCCn2cc(nn2)CO[C@H]1CN(C)C(=O)Nc1ccc2c(c1)OCCO2	-2.5	·	5.7	0.2	·	·
CC(COc1ccc(C#N)cc1F)CN1CCC(C(O)(c2ccccc2)c2ccccc2)CC1 (configuration not stated)	2.3	·	5.4	·	·	·
Cc1cc(C)cc(C(=O)Nc2ccc(N3CCCC3)cc2)c1	0.6	9.8	11.5	1.6	39.3*	10.9
Cc1ccc(/C=C/C(=O)c2ccccc(=O)c2O)c(C)c1	14.3	18.3	27.8	4.9	53.1*	45.0*
CCCCN(Cc1nc2ccccc2c(=O)[nH]1)C(=O)c1nn(C)c(=O)c2ccccc12	-2.2	1.0	-0.1	-0.1	85.3*	0.3
COC1=CC(=O)C(O)=C(CCCCCCC/C=C/CCCCCCCC2=C(O)C(=O)C=C(OC)C2=O)C1=O	·	24.1	·	·	64.4*	93.5*
COc1ccc2c(c1)CC/C(=C/c1ccncc1)C2=O	·	-1.3	·	·	-5.9	·
COc1cnc(-c2ccccn2)nc1Oc1ccc(Cl)c2ccccc12	0.6	2.1	-1.4	3.9	53.4*	54.1*
O=C(Oc1ccc(OC(=O)c2ccco2)c(S(=O)(=O)c2ccc(Br)cc2)c1)c1ccco1	·	26.5	·	·	42.2*	51.3*
Nc1ccc(Nc2ccccc2N)cc1	8.8	11.7	24.0	1.3	63.9*	82.6*
CN1C(=O)c2cc(NC(=O)Nc3ccccc3)ccc2OC[C@H]2O[C@@H](CC(=O)NC3Cc4ccccc4C3)CC[C@@H]21	2.9	·	8.4	·	·	·

High-throughput results from PubChem BioAssay.
